The results in this text go back to ChEMBL document CHEMBL3784986, “Discovery and Characterization of Biased Allosteric Agonists of the Chemokine Receptor CXCR3” (J Med Chem, 2016).

The target of data set [1] is T1, C-X-C chemokine receptor type 3 (Homo sapiens) (UniProt P49682).
T1 sequence (whole entry): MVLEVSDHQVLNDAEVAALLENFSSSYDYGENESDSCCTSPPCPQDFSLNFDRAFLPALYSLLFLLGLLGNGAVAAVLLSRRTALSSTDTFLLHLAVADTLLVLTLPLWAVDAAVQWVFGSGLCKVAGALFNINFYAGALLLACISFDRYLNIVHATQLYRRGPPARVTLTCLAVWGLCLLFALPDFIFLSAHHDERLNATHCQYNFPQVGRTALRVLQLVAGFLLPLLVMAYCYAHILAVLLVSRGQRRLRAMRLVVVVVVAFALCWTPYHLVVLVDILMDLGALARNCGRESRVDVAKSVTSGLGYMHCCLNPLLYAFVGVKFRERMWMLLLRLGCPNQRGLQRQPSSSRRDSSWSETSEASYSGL
Kind of data set: Positive allosteric modulation of human CXCR3 expressed in HEK293T cell membranes after 30 mins by [35S]GTPgammaS incorporation assay relative to CXCL11. The class given is functional. The note with it: HEK-293T. The essentials:
(§1)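 Membranes from HEK293 cells stably expressing CXCR3 (30 µg/mL protein) in 20 mM HEPES, 10 mM MgCl2, 100 mM NaCl, 100 mg/L saponin, pH 7.4. Compound plus 1 µM GDP preincubated 30 min at 37 °C, then 0.10 nM [35S]GTPγS added for 30 min at 37 °C. Filtered on GF/B and counted. Efficacy expressed as % of CXCL11. Three experiments in triplicate, pEC50 by nonlinear regression.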
For orientation: GTPγS is a poorly hydrolysed GTP analogue; its binding reports G protein activation.

The target of data set [2] is T1, C-X-C chemokine receptor type 3 (Homo sapiens). Kind of data set: Positive allosteric modulation of ProLink1-tagged wild type CXCR3 (unknown origin) expressed in HEK293T cells assessed as beta-arrestin-2 recruitment incubated for 4 hrs by chemiluminescence-based microplate reader method relative to CXCL11. To be noted: HEK-293T. The class given is cell-based. The essentials: (§2)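 HEK293 cells stably expressing β-gal enzyme acceptor, transiently transfected with PK1- or PK2-tagged wild-type CXCR3, 2000 cells/well, grown overnight at 37 °C. Compounds or CXCL11 in PBS pH 7.4 with 0.20% BSA added for 4 h. Detection mix 60 min at room temperature, then chemiluminescence read. Efficacy expressed as % of CXCL11 effect. Two to three experiments in triplicate.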

Data set [3] shares this target. Kind of data set: Positive allosteric modulation of ProLink2-tagged wild type CXCR3 (unknown origin) expressed in HEK293T cells assessed as beta-arrestin-2 recruitment incubated for 4 hrs by chemiluminescence-based microplate reader method relative to CXCL11. The class given is cell-based. The note with it: HEK-293T. The essentials: as §2
On the technique in general: Arrestin recruitment assays detect the binding of arrestin to an activated receptor.

For data set [4] the target is unchanged. Kind of data set: Positive allosteric modulation of human CXCR3 expressed in HEK293T cell membranes after 30 mins by [35S]GTPgammaS incorporation assay. The class given is functional. The note with it: HEK-293T. The gist of the method: as §1
For data set [5] the target is unchanged. Kind of data set: Inhibition of CXCL11-mediated activation of human CXCR3 expressed in HEK cells. The class given is cell-based. To be noted: HEK293.
Data set [6] has the same target. Kind of data set: Inhibition of CXCL10-mediated activation of human CXCR3 expressed in HEK cells. The class given is cell-based. The note with it: HEK293.
Data set [7] shares this target. Kind of data set: Positive allosteric modulation of ProLink1-tagged wild type CXCR3 (unknown origin) expressed in HEK293T cells assessed as beta-arrestin-2 recruitment incubated for 4 hrs by chemiluminescence-based microplate reader method. The class given is cell-based. The note with it: HEK-293T. The gist of the method: as §2
The nature of data set [8]: Cytotoxicity against HEK293T cells expressing CXCR3 at 10 uM incubated overnight by ApoTox-Glo Triplex assay. To be noted: human, hek-293t. The class given is cell-based. The gist of the method:
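10,000 HEK293T cells stably expressing CXCR3 incubated overnight with compound at 10 µM. ApoTox-Glo triplex. Viability read by fluorescence at 400Ex/505Em (GF-AFC) and cytotoxicity at 485Ex/520Em (bis-AAF-R110), each after a 30 min reagent step. Caspase-3/7 luminescence then read after a further 30 min.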

The source made the active and inactive calls. The calls are words filed in the database; no cut-off is given here.

`NCCCC[C@@H](NC(=O)[C@@H]1Cc2ccccc2CN1C(=O)CCC(=O)c1ccccc1)C(=O)NCC(c1ccccc1)c1ccccc1`: the results for the Efficacy in data set [1], in data set [2] and in data set [3] were 85%, 108% and 198%, respectively.

`CC(C)(C)OC(=O)N[C@@H](CCCCNC(=O)[C@@H]1Cc2ccccc2CN1C(=O)CCC(=O)N1CCOCC1)C(=O)NCC(c1ccccc1)c1ccccc1`: the pEC50 entry in data set [4] and in data set [7] was “inactive” throughout. For the same molecule, the Efficacy entry in data set [1] and in data set [2] was “inactive” in each case. For the same molecule, the inhibition result in data set [5] and in data set [6] was “inactive” throughout.

For the molecule `N[C@H](CCCCNC(=O)[C@@H]1Cc2ccccc2CN1C(=O)CCC(=O)c1ccccc1)C(=O)NCC(c1ccccc1)c1ccccc1`, the values for the Efficacy in data set [1], in data set [2] and in data set [3] were 25%, 28% and 79%, respectively. For the same molecule, the inhibition result in data set [5] and in data set [6] was “inactive” throughout.

As for `CC(C)(C)OC(=O)N[C@H](CCCCNC(=O)[C@@H]1Cc2ccccc2CN1)C(=O)NCC(c1ccccc1)c1ccccc1`, the Activity result in data set [8] is “Non-toxic”. The inhibition entry in data set [5] and in data set [6] was “inactive” in each case.

Take `CN1CCN(C(=O)CCC(=O)N2Cc3ccccc3C[C@H]2C(=O)NCCCC[C@H](NC(=O)OC(C)(C)C)C(=O)NCC(c2ccccc2)c2ccccc2)CC1`: the pEC50 result in data set [4] and in data set [7] was “inactive” throughout. Also, the Efficacy result in data set [1] and in data set [2] was “inactive” each time. For the same molecule, the inhibition result in data set [5] and in data set [6] was “inactive” each time.

For the molecule `CC(=O)CCC(=O)N1Cc2ccccc2C[C@H]1C(=O)NCCCC[C@H](NC(=O)OC(C)(C)C)C(=O)NCC(c1ccccc1)c1ccccc1`, in data set [4], the pEC50 result was “inactive”. For the same molecule, the Efficacy result in data set [1] was “inactive”. In addition, the Activity entry in data set [8] was “Non-toxic”. Further, the inhibition result in data set [5] and in data set [6] was “inactive” throughout. The Efficacy worked out at 34% in data set [2] and 63% in data set [3].

As to `CC(C)(C)OC(=O)N[C@@H](CCCCNC(=O)[C@@H]1Cc2ccccc2CN1C(=O)CCC(=O)N1CCCCC1)C(=O)NCC(c1ccccc1)c1ccccc1`, the pEC50 entry in data set [4] and in data set [7] was “inactive” throughout. In addition, the Efficacy entry in data set [1] and in data set [2] was “inactive” throughout. Besides, the inhibition entry in data set [5] and in data set [6] was “inactive” throughout.

Regarding `CC(C)(C)OC(=O)N[C@H](CCCCNC(=O)[C@@H]1Cc2ccccc2CN1C(=O)CCC(=O)c1ccccc1)C(=O)NCC(c1ccccc1)c1ccccc1`, in data set [4], the pEC50 entry is “inactive”. Moreover, the Efficacy entry in data set [1] was “inactive”. For the same molecule, the Activity entry in data set [8] is on record as “Non-toxic”. In addition, the inhibition result in data set [5] and in data set [6] was “inactive” throughout. Further, the Efficacy in data set [2] came out at 16%; in data set [3] it was 88%.

For the molecule `CC(C)(C)OC(=O)NCCCC[C@@H](NC(=O)[C@@H]1Cc2ccccc2CN1C(=O)CCC(=O)c1ccccc1)C(=O)NCC(c1ccccc1)c1ccccc1`, the Efficacy in data set [1] was found to be 33%; in data set [2], 36%; in data set [3], 30%.

Take `CC(C)(C)OC(=O)NCCCC[C@H](NC(=O)OCc1ccccc1)C(=O)NCC(c1ccccc1)c1ccccc1`: the Activity entry in data set [8] is reported as “Non-toxic”.

As for `CC(C)(C)OC(=O)N[C@@H](CCCCNC(=O)[C@@H]1Cc2ccccc2CN1C(=O)CCc1ccccc1)C(=O)NCC(c1ccccc1)c1ccccc1`, the Efficacy in data set [1] was determined as 30%; in data set [2] it was 19%; in data set [3], 29%. Moreover, the Activity entry in data set [8] is “Non-toxic”. Besides, the inhibition entry in data set [5] and in data set [6] was “inactive” each time.

On to `CC(C)(C)OC(=O)N[C@@H](CCCCNC(=O)[C@@H]1Cc2ccccc2CN1C(=O)CCCC(=O)c1ccccc1)C(=O)NCC(c1ccccc1)c1ccccc1`, for which the pEC50 entry in data set [4] is “inactive”. Further, the Efficacy entry in data set [1] is “inactive”. The Activity entry in data set [8] is on record as “Non-toxic”. In addition, the inhibition entry in data set [5] and in data set [6] was “inactive” in each case. Besides, the Efficacy in data set [2] came to 20%; in data set [3], 56%.

In turn, `COc1ccc(C(=O)CCC(=O)N2Cc3ccccc3C[C@H]2C(=O)NCCCC[C@H](NC(=O)OC(C)(C)C)C(=O)NCC(c2ccccc2)c2ccccc2)cc1OC` displayed an Efficacy in data set [1] of 18%. The Activity entry in data set [8] was “Non-toxic”. Further, the inhibition entry in data set [5] and in data set [6] was “inactive” each time. Also, the pEC50 result in data set [7] was “inactive”. Moreover, the Efficacy entry in data set [2] is “inactive”.

Consider `CC(C)(C)OC(=O)N[C@@H](CCCCNC(=O)[C@@H]1Cc2ccccc2CN1C(=O)CCC(=O)c1ccc(S(C)(=O)=O)cc1)C(=O)NCC(c1ccccc1)c1ccccc1`, for which the Efficacy in data set [1] was 25%. Besides, the Activity entry in data set [8] was “Non-toxic”. For the same molecule, the inhibition entry in data set [5] and in data set [6] was “inactive” in each case. For the same molecule, the pEC50 entry in data set [7] was “inactive”. For the same molecule, in data set [2], the Efficacy entry was “inactive”.

Take `CC(C)(C)OC(=O)N[C@@H](CCCCNC(=O)[C@@H]1Cc2ccccc2CN1)C(=O)NCC(c1ccccc1)c1ccccc1`: the Efficacy is 34% in data set [1], 31% in data set [2] and 79% in data set [3]. The Activity result in data set [8] is “Non-toxic”. The inhibition result in data set [5] and in data set [6] was “inactive” throughout.

For `N[C@@H](CCCCNC(=O)[C@@H]1Cc2ccccc2CN1)C(=O)NCC(c1ccccc1)c1ccccc1`, the Efficacy in data set [1] was 40%; in data set [2] it was 14%; in data set [3], 85%. Further, the inhibition entry in data set [5] and in data set [6] was “inactive” each time.

In the case of `NCCCC[C@H](NC(=O)[C@@H]1Cc2ccccc2CN1C(=O)CCC(=O)c1ccccc1)C(=O)NCC(c1ccccc1)c1ccccc1.O=C(O)C(F)(F)F`, the Activity result in data set [4] is “Dose-dependent effect”; in data set [8] it was “Non-toxic”. For the same molecule, the figures for the Efficacy in data set [1] and in data set [2] were 109% and 139%, respectively.

In turn, `CC(C)(C)OC(=O)N[C@@H](CCCCNC(=O)[C@@H]1Cc2ccccc2CN1C(=O)CCCc1ccccc1)C(=O)NCC(c1ccccc1)c1ccccc1` gave an Efficacy in data set [1] of 29%. Further, the Activity entry in data set [8] is “Non-toxic”. For the same molecule, the inhibition result in data set [5] and in data set [6] was “inactive” each time. For the same molecule, the pEC50 result in data set [7] was “inactive”. Besides, the Efficacy result in data set [2] is “inactive”.

In the case of `CC(C)(C)OC(=O)N[C@@H](CCCCNC(=O)[C@@H]1Cc2ccccc2CN1C(=O)CCC(=O)c1ccc(F)cc1)C(=O)NCC(c1ccccc1)c1ccccc1`, in data set [1], the Efficacy was found to be 20%. Also, the Activity result in data set [8] is “Non-toxic”. The inhibition entry in data set [5] and in data set [6] was “inactive” each time. In data set [7], the pEC50 entry was “inactive”. In data set [2], the Efficacy result was “inactive”.

In the case of `N[C@@H](CCCCNC(=O)[C@@H]1Cc2ccccc2CN1C(=O)CCC(=O)c1ccccc1)C(=O)NCC(c1ccccc1)c1ccccc1`, in data set [4], the pEC50 result is “inactive”. In data set [1], the Efficacy result was “inactive”. Besides, the inhibition entry in data set [5] and in data set [6] was “inactive” throughout. Besides, the Efficacy in data set [2] came out at 17%; in data set [3] it was 27%.

As to `N[C@@H](CCCCNC(=O)[C@@H]1Cc2ccccc2CN1C(=O)CCCC(=O)c1ccccc1)C(=O)NCC(c1ccccc1)c1ccccc1`, the pEC50 result in data set [4] was “inactive”. In addition, the Efficacy result in data set [1] is “inactive”. The inhibition entry in data set [5] and in data set [6] was “inactive” throughout. Moreover, the values for the Efficacy in data set [2] and in data set [3] were 20% and 91%, respectively.
